Measurements: ChEMBL document CHEMBL1121371, “Antihypertensive 5,6-diarylpyridazin-3-ones” (1980)
Activity calls are given as the source filed them. The calls are words filed in the database; no cut-off is given here.

Assays:
[1] = system: Rattus norvegicus; assay: Antihypertensive activity in spontaneously hypertensive rats was measured as average blood pressure at 100 mg/kg, p.o. after 4 hours of postdose-2; type: functional; details: route oral
Outline: (§1)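 Spontaneously hypertensive rats aged 12 to 16 weeks, in groups of five with systolic pressure of 170 mmHg or more. Oral dosing as a solution or suspension in 0.25% methylcellulose, 5 mL/kg, with a vehicle control group. Tail-cuff systolic pressure was read predose and 4 and 24 h after each of two doses. Values were compared with predose by Student's t test.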

[2] = system: Rattus norvegicus; assay: Antihypertensive activity in spontaneously hypertensive rats was measured as average blood pressure at 100 mg/kg, p.o. before predose; type: functional; details: route oral; outline: as §1
[3] = system: Rattus norvegicus; assay: Antihypertensive activity in spontaneously hypertensive rats was measured as average blood pressure at 100 mg/kg, p.o. after 4 hours of postdose-1.; type: functional; details: route oral; outline: as §1
[4] = system: Rattus norvegicus; assay: Antihypertensive activity in spontaneously hypertensive rats was measured as average blood pressure at 30 mg/kg, p.o. after 24 hours of postdose-1; type: functional; details: route oral; outline: as §1
[5] = system: Rattus norvegicus; assay: Antihypertensive activity in spontaneously hypertensive rats was measured as average blood pressure at 10 mg/kg, p.o. after 24 hours of postdose-1; type: functional; details: route oral; outline: as §1
[6] = system: Rattus norvegicus; assay: Antihypertensive activity in spontaneously hypertensive rats was measured as average blood pressure at 100 mg/kg, p.o. after 24 hours of postdose-1.; type: functional; details: route oral; outline: as §1
[7] = system: Rattus norvegicus; assay: Antihypertensive activity in spontaneously hypertensive rats was measured as average blood pressure at 10 mg/kg, p.o. after 4 hours of postdose-1.; type: functional; details: route oral; outline: as §1
[8] = system: Rattus norvegicus; assay: Antihypertensive activity in spontaneously hypertensive rats was measured as average blood pressure at 10 mg/kg, p.o. after 24 hours of postdose-2; type: functional; details: route oral; outline: as §1
[9] = system: Rattus norvegicus; assay: Antihypertensive activity in spontaneously hypertensive rats was measured as average blood pressure at 10 mg/kg, p.o. before predose; type: functional; details: route oral; outline: as §1
[10] = system: Rattus norvegicus; assay: Antihypertensive activity in spontaneously hypertensive rats was measured as average blood pressure at 30 mg/kg, p.o. before predose; type: functional; details: route oral; outline: as §1
[11] = system: Rattus norvegicus; assay: Antihypertensive activity in spontaneously hypertensive rats was measured as average blood pressure at 30 mg/kg, p.o. after 4 hours of postdose-2; type: functional; details: route oral; outline: as §1
[12] = system: Rattus norvegicus; assay: Antihypertensive activity in spontaneously hypertensive rats was measured as average blood pressure at 30 mg/kg, po after 4 hours of postdose-1.; type: functional; outline: as §1
[13] = system: Rattus norvegicus; assay: Antihypertensive activity in spontaneously hypertensive rats was measured as average blood pressure at 10 mg/kg, p.o. after 4 hours of postdose-2; type: functional; details: route oral; outline: as §1
[14] = system: Rattus norvegicus; assay: Antihypertensive activity in spontaneously hypertensive rats was measured as average blood pressure at 30 mg/kg, p.o. after 24 hours of postdose-2; type: functional; details: route oral; outline: as §1
[15] = system: Rattus norvegicus; assay: Antihypertensive activity in spontaneously hypertensive rats was measured as average blood pressure at 100 mg/kg, po after 24 hours of postdose-2; type: functional; outline: as §1
[16] = system: Rattus norvegicus; assay: Antihypertensive activity in spontaneously hypertensive rats was measured as average blood pressure at 25 mg/kg, p.o. after 4 hours of postdose-1.; type: functional; details: route oral; outline: as §1
[17] = system: Rattus norvegicus; assay: Antihypertensive activity in spontaneously hypertensive rats was measured as average blood pressure at 25 mg/kg, p.o. after 24 hours of postdose-2; type: functional; details: route oral; outline: as §1
[18] = system: Rattus norvegicus; assay: Antihypertensive activity in spontaneously hypertensive rats was measured as average blood pressure at 25 mg/kg, p.o. before predose; type: functional; details: route oral; outline: as §1
[19] = system: Rattus norvegicus; assay: Antihypertensive activity in spontaneously hypertensive rats was measured as average blood pressure at 25 mg/kg, p.o. after 24 hours of postdose-1; type: functional; details: route oral; outline: as §1
[20] = system: Rattus norvegicus; assay: Antihypertensive activity in spontaneously hypertensive rats was measured as average blood pressure at 25 mg/kg, p.o. after 4 hours of postdose-2; type: functional; details: route oral; outline: as §1
[21] = system: Rattus norvegicus; assay: Antihypertensive activity in spontaneously hypertensive rats was measured as average blood pressure at 100 mg/kg, p.o. after 4 hours of postdose-1; type: functional; details: route oral; outline: as §1
[22] = system: Rattus norvegicus; assay: Antihypertensive activity in spontaneously hypertensive rats was measured as increase in heart rate at 100 mg/kg peroral dose; (+)=increased heart rate; type: functional, organism-based; parameters: dose 100 mg/kg
[23] = species: Rattus norvegicus; assay: Antihypertensive activity in spontaneously hypertensive rats was measured as decrease in heart rate; (-)=decreased heart rate; type: functional, organism-based
[24] = system: Rattus norvegicus; assay: Antihypertensive activity in spontaneously hypertensive rats was measured as average blood pressure at 75 mg/kg, p.o. after 4 hours of postdose-2; type: functional; details: route oral
[25] = system: Rattus norvegicus; assay: Antihypertensive activity in spontaneously hypertensive rats was measured as average blood pressure at 75 mg/kg, p.o. after 24 hours of postdose-2; type: functional; details: route oral
[26] = system: Rattus norvegicus; assay: Antihypertensive activity in spontaneously hypertensive rats was measured as average blood pressure at 75 mg/kg, p.o. after 24 hours of postdose-1; type: functional; details: route oral
[27] = system: Rattus norvegicus; assay: Antihypertensive activity in spontaneously hypertensive rats was measured as average blood pressure at 75 mg/kg, p.o. before predose; type: functional; details: route oral
[28] = system: Rattus norvegicus; assay: Antihypertensive activity in spontaneously hypertensive rats was measured as average blood pressure at 75 mg/kg, po after 4 hours of postdose-1.; type: functional

Work on CC(=O)c1c(-c2ccc(Cl)cc2)c(-c2ccc(Cl)cc2)nn(CCN=C(C)C)c1=O yielded a BP [1] of 134 mmHg, a BP [2] of 209 mmHg and a BP [3] of 203 mmHg. It also gave a BP [4] of 196 mmHg, a BP [5] of 208 mmHg and a BP [6] of 158 mmHg. For the same molecule, the BP [7] was 214 mmHg, the BP [8] was 209 mmHg and the BP [9] was 210 mmHg. It also gave a BP [10] of 211 mmHg, a BP [11] of 190 mmHg and a BP [12] of 201 mmHg. The BP [13] was 205 mmHg, the BP [14] was 198 mmHg and the BP [15] was 164 mmHg.

Work on Br.CC(=O)c1c(-c2ccc(Cl)cc2)c(-c2ccc(Cl)cc2)nn(CCN)c1=O yielded a BP [16] of 184 mmHg, a BP [17] of 183 mmHg and a BP [18] of 194 mmHg. It also gave a BP [19] of 162 mmHg and a BP [20] of 177 mmHg.

With C[C@](N)(Cc1ccc(O)c(O)c1)C(=O)O [METHYLDOPA] the BP [21] was 161 mmHg, the BP [1] was 155 mmHg and the BP [2] was 178 mmHg. The BP [6] was 174 mmHg and the BP [15] was 166 mmHg.

CC(=O)c1c(-c2ccc(Cl)cc2)c(-c2ccc(Cl)cc2)nn(CCN(C)C)c1=O was tested, and the Heart rate [22] was “increased heart rate”.

Molecule COCCn1nc(-c2ccc(Cl)cc2)c(-c2ccc(Cl)cc2)c(C(C)=O)c1=O has a BP [21] of 142 mmHg, a BP [1] of 144 mmHg and a BP [2] of 186 mmHg. It also gave a BP [6] of 148 mmHg and a BP [15] of 158 mmHg.

With CC(=O)c1c(-c2ccc(Cl)cc2)c(-c2ccc(Cl)cc2)nn(CCN2CCCC2)c1=O the BP [21] was 155 mmHg, the BP [1] was 142 mmHg and the BP [2] was 192 mmHg. The BP [4] was 187 mmHg, the BP [5] was 204 mmHg and the BP [6] was 138 mmHg. For the same molecule, the BP [7] was 205 mmHg, the BP [8] was 207 mmHg and the BP [9] was 208 mmHg. For the same molecule, the BP [10] was 212 mmHg, the BP [11] was 191 mmHg and the BP [23] was “inactive”. The BP [12] was 200 mmHg, the BP [13] was 202 mmHg and the BP [14] was 199 mmHg. The BP [15] was 146 mmHg.

N#Cc1c(-c2ccc(Cl)cc2)c(-c2ccc(Cl)cc2)nn(CCCC(=O)O)c1=O was tested, and the BP [1] was 175 mmHg, the BP [2] was 215 mmHg and the BP [3] was 202 mmHg. For the same molecule, the BP [6] was 204 mmHg and the BP [15] was 180 mmHg.

CC(=O)c1c(-c2ccc(Cl)cc2)c(-c2ccc(Cl)cc2)nn(CCNC(C)C)c1=O gave a BP [1] of 143 mmHg, a BP [2] of 216 mmHg and a BP [3] of 211 mmHg. The BP [6] was 181 mmHg and the BP [15] was 176 mmHg.

For CC(=O)c1c(-c2ccc(Cl)cc2)c(-c2ccc(Cl)cc2)nn(CCN2CCCCC2)c1=O, the BP [1] was 165 mmHg, the BP [2] was 192 mmHg and the BP [3] was 180 mmHg. The BP [6] was 163 mmHg and the BP [15] was 176 mmHg.

Molecule CC(=O)c1c(-c2ccccc2)c(-c2ccccc2)nn(CCO)c1=O has a BP [24] of 164 mmHg, a BP [25] of 176 mmHg and a BP [26] of 163 mmHg. The BP [27] was 200 mmHg and the BP [28] was 181 mmHg.
